# In PubChem BioAssay AID588455 (Southern Research Specialized Biocontainment Screening …, 2011):
# Test system: HEp-2 RSV Long CPE inhibition, luminescence viability
# Assay: RSV cytopathic effect inhibition in HEp-2 cells, dose response, cell-based, synthesized compounds, set 13 (AID 588455)
# Method in brief: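 test system = HEp-2 human cells infected with RSV strain Long | doses = 8-point twofold series, 50 to 0.39 µM, 0.5% DMSO final | schedule = 6 d infection at 37 °C | measured by = luminescence-based measurement of viral cytopathic effect | read-out basis = percent CPE inhibition versus cell-only and virus-only wells, plus four-parameter IC50 | benchmarks = cells-only and virus-infected control wells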
row,SMILES,IC50
1,COCCCNC(=O)c1ccc(Cn2c(=O)c3ccccc3n(Cc3ccc(Cl)cc3)c2=O)cc1,970 nM
2,COCCCNC(=O)c1ccc(Cn2c(=O)c3ccccc3n(Cc3ccc(Br)cc3)c2=O)cc1,480 nM
3,COCCCNC(=O)c1ccc(Cn2c(=O)c3ccccc3n(Cc3ccc([N+](=O)[O-])cc3)c2=O)cc1,480 nM
